Source: PubChem BioAssay (Broad Institute)
In the library only some 5.8% were active in any assay of this set; here they are far more common.
T cruzi growth-1 = T. cruzi proliferation inhibition; T. cruzi beta-gal in NIH3T3, GalScreen luminescence, 90 h; AID 624255; 5.9% of 77,000 active; inhibition, % at 8.34 µM;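 active means mean inhibition above about 93%, with at least 55% of replicates each passing it, limit read from the data, passing the limit was not always enough; inconclusive means only one of those two conditions holds; inactive means neither condition holds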
Pf Dd2 growth = blocks growth of Plasmodium falciparum Dd2 parasites. P. falciparum Dd2 growth, SYBR Green, 72 h; active compounds read low. activity change, % at 10 µM. 2.3% of 94,000 active. AID 1159554; in the data active means activity change below about -80%; inconclusive means no clear call, values can overlap the other calls
GASC1 inh = inhibitors of human demethylase GASC-1 KDM4C; 0.15% of 96,000 active; GST-KDM4C 2-372, H3K9me3 peptide, LANCE TR-FRET; inhibition, % at 12.5 µM; Q9H3R0;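 active means mean replicate inhibition above about 25%, with at least 55% of replicates also reaching it, limit read from the data, passing the limit was not always enough; inconclusive means only one of those two conditions met; inactive means neither condition met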
Target sequence (Q9H3R0 2-372 limits assumed): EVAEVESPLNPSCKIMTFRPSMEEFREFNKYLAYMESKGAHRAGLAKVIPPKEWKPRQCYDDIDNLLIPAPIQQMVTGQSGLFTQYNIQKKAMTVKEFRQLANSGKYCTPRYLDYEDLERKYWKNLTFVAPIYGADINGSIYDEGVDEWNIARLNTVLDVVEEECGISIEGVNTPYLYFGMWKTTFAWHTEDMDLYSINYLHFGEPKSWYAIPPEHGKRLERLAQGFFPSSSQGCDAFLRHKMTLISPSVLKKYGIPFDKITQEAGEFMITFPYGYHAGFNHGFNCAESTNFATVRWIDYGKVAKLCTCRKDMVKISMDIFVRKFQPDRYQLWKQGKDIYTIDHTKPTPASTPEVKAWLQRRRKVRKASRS
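reagent = H3K9me3 peptide substrate, Fe(II), 2-oxoglutarate | system = GST-tagged GASC-1 (JMJD2C) catalytic fragment, aa 2-372 | amount = enzyme final amount 10 nM | read-out = Fall in 671/618 emission ratio as inhibition | medium = HEPES buffer, pH 7.5, plus ascorbate | schedule = 30 min reaction, 60 min detection, RT | measured by = LANCE TR-FRET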
IDH1 mut inh = inhibitors of human IDH1 R132H. IDH1 R132H reductase, diaphorase/resazurin fluorescence, 60 min. inhibition, % at 10 µM. 0.18% of 70,000 active. AID 624101; in the data active means inhibition above about 34%; inconclusive means no clear call, values can overlap the other calls; inactive means below about 11%;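 further: 0% = DMSO and 100% = no enzyme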
T cruzi growth-2 = inhibitors of T. cruzi proliferation; shares compounds with T cruzi growth-1; T. cruzi beta-gal in NIH3T3, GalScreen luminescence, 90 h; inhibition, % at 8.35 µM; 72% of 5,600 active;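 active means mean replicate inhibition above about 95% and at least 55% of replicates individually reaching it, limit read from the data; inconclusive means only one of the two criteria is met; inactive means neither criterion is met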
T cruzi growth-3 = Trypanosoma cruzi proliferation inhibition; shares compounds with T cruzi growth-1; 21% of 5,600 active; AID 651740; T. cruzi beta-gal in NIH3T3, GalScreen luminescence, 90 h; inhibition, % at 2.09 µM;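 active means mean inhibition above about 95%, with at least 55% of replicates also reaching it, limit read from the data; inconclusive means meets just one of the two conditions; inactive means meets neither condition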;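 further: plate controls were neutral control median for no effect and positive control median for full effect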
3T3 cytotox = kills mouse NIH/3T3 fibroblasts | cytotoxicity (signal decrease), % at 8.35 µM | AID 651742 | shares compounds with T cruzi growth-1 | NIH/3T3 viability, CellTiter-Glo ATP luminescence, 90 h | 14% of 5,600 active;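 active means mean signal decrease across replicates above about 35% based on untreated-well scatter, with enough replicates individually passing, limit read from the data; inconclusive means no rule stated though some were filed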;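 further: 0% = median of neutral control wells and 100% = median of positive control wells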
3T3 cytotox 2 = NIH/3T3 (mouse) viability loss. shares compounds with T cruzi growth-1. NIH/3T3 viability, CellTiter-Glo ATP luminescence, 90 h. inhibition, % at 24.9 µM. 56% of 5,600 active. AID 651744;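 active means mean loss of cell viability signal at or above a set limit, and enough replicates individually reaching it; inconclusive means meets only the mean limit or only the replicate share; inactive means meets neither condition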;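 further: 0% = median of neutral control wells and 100% = median of positive control wells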
An asterisk follows results filed as active; ? = inconclusive; nt = not tested or not shown.

SMILES	T cruzi growth-1	Pf Dd2 growth	GASC1 inh	IDH1 mut inh	T cruzi growth-2	T cruzi growth-3	3T3 cytotox	3T3 cytotox 2
Cc1ccc(-n2c(N)cc(=O)nc2SCC(=O)Nc2cccc(C(F)(F)F)c2)cc1	nt	nt	nt	0	nt	nt	nt	nt
OC[C@@H]1[C@H](c2ccc(-c3ccccc3)cc2)[C@H]2CN(CCC(F)(F)F)CCCCN12	104*	-80*	-1	nt	103*	62	19	106*
Cc1ccc(S(=O)(=O)N(C)C[C@@H]2OCCCC[C@H](C)Oc3ccc(NC(=O)Cc4ccccc4)cc3C(=O)N([C@H](C)CO)C[C@H]2C)cc1	83	-77	-2	nt	nt	nt	nt	nt
CCCC#Cc1ccc2c(c1)O[C@@H](CN(C)Cc1cccnc1)[C@H](C)CN([C@H](C)CO)S2(=O)=O	119*	-42	-1	16	97*	96*	45*	105*
Cc1ccc(-c2ccc([C@@H]3[C@@H](CO)N4CCCCN(C(=O)Nc5ccccc5)C[C@@H]34)cc2)cc1	110*	-14	-1	nt	106*	72	26	104*
O=C(Nc1ccccc1F)N1CCCCN2[C@H](CO)[C@H](c3ccc(/C=C/c4ccccc4)cc3)[C@@H]2C1	116*	-3	0	nt	96*	113*	45*	58*
CC(C)CC#Cc1ccc2c(c1)O[C@@H](CN(C)C(=O)c1ccccc1)[C@H](C)CN([C@@H](C)CO)S2(=O)=O	116*	-69	-2	0	110*	57	39*	108*
C/C=C/c1ccc([C@@H]2[C@@H](CNC(C)=O)N(Cc3ccccn3)[C@H]2CO)cc1	22	0	2	nt	nt	nt	nt	nt
C[C@H](CO)N1C[C@H](C)[C@H](CN(C)C(=O)NC2CCCCC2)Oc2cc(C#Cc3ccc(F)cc3)ccc2S1(=O)=O	54	-57	-1	-3	nt	nt	nt	nt
COc1ccc(CN(C)C[C@H]2Oc3ccc(NS(=O)(=O)c4c(C)noc4C)cc3CC(=O)N([C@@H](C)CO)C[C@H]2C)cc1	20	3	3	nt	nt	nt	nt	nt
CC(C)NC(=O)N1CCCCN2[C@H](CO)[C@H](c3ccc(C#Cc4ccccc4F)cc3)[C@@H]2C1	96*	6	-3	nt	110*	62	42*	77*
C[C@@H]1CN([C@@H](C)CO)C(=O)c2c(c3ccccc3n2C)-c2ccccc2CO[C@H]1CN(C)C(=O)Nc1cccc(F)c1	-24	47	-2	nt	nt	nt	nt	nt
O=C(Nc1cc(Cl)cc(Cl)c1)N[C@H]1CC[C@H](CCNS(=O)(=O)c2cccc(F)c2)O[C@@H]1CO	112*	3	0	0	108*	7	16	97*
C[C@@H]1CN([C@@H](C)CO)C(=O)c2cc(NC(=O)Cc3ccccc3)ccc2O[C@@H](C)CCCCO[C@@H]1CN(C)S(=O)(=O)c1ccc(Cl)cc1	111*	-85*	-1	nt	101*	65	-3	-2
C[C@H]1CCCCO[C@H](CN(C)C(=O)NC2CCCCC2)[C@@H](C)CN([C@@H](C)CO)C(=O)c2cc(NC(=O)Nc3ccccc3)ccc2O1	92	-48	7	nt	nt	nt	nt	nt
Cc1ccccc1S(=O)(=O)N1CCCCN2[C@H](CO)[C@@H](c3ccc(C#CCN(C)C)cc3)[C@@H]2C1	30	-17	3	nt	nt	nt	nt	nt
COc1ccc(NC(=O)N(C)C[C@@H]2Oc3cc(C#CCC(C)C)ccc3S(=O)(=O)N([C@@H](C)CO)C[C@H]2C)cc1	91	-53	6	0	nt	nt	nt	nt
OC[C@H]1CC[C@@H]2O[C@H](CCc3ccc(-c4ccc(F)cc4)cc3)[C@@H](n3cc(C4CC4)nn3)C[C@@H]2O1	nt	-47	nt	nt	nt	nt	nt	nt
